In ChEMBL document CHEMBL1150426, “New C5-alkylated indolobenzazepinones acting as inhibitors of tubulin polymerization: cytotoxic and antitumor activities” (J Med Chem, 2008):
Activity calls are given as the source filed them. The rule behind the calls is not given here.

What was measured:
[1] = Inhibition of sheep brain tubulin polymerization; set-up: species or system Ovis aries
Outline: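 Sheep brain tubulin (about 2–3 mg/mL), purified by two assembly–disassembly cycles, in 0.1 M MES, 0.5 mM MgCl₂, 1 mM EGTA, 1 mM GTP, pH 6.6. Assembly followed by turbidity at 350 nm, 37 °C.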

[2] = test system: KB; test: Cytotoxicity against human KB cells after 72 hrs; assay type: functional, cell-based
Outline: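 KB cells in EMEM (4.5 g/L glucose, 10% FCS, 1% glutamine) seeded 5 × 10³/well, dosed after 24 h with compound in DMSO (<0.1%). 72 h exposure, then resazurin 2 h; fluorescence ex 560/em 590 nm. IC50 = 50% fluorescence decrease versus untreated; triplicate.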

[3] = test system: K562; test: Antiproliferative activity against human K562 cells after 72 hrs; assay type: functional, cell-based; conditions: K562, 72 h
Outline: (§1)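 Cells were seeded at 5 × 10³ per well and cultured for 24 h. Test compound in DMSO (under 0.1%) was then added for 72 h. Resazurin was added for 2 h, and fluorescence was read at ex 560 nm / em 590 nm. IC50 was taken as the concentration giving a 50% fall in fluorescence versus untreated cells. Runs were done in triplicate.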

[4] = test system: K562; test: Cell cycle arrest in human K562 cells assessed as accumulation at G0/G1 phase at 0.05 uM after 24 hrs by flow cytometry; assay type: functional
Outline: (§2)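 Exponentially growing K562 cells exposed to compound or DMSO for 6, 16 or 24 h; cell-cycle phase distribution determined by flow cytometry; data representative of three independent experiments.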

[5] = test system: K562; test: Cell cycle arrest in human K562 cells assessed as accumulation at G2/M phase at 0.5 uM after 24 hrs by flow cytometry; assay type: functional; outline: as §2
[6] = test system: K562; test: Cell cycle arrest in human K562 cells assessed as accumulation at S phase at 1 uM after 16 hrs by flow cytometry; assay type: functional; outline: as §2
[7] = test system: MCF7; test: Antiproliferative activity against human MCF7 cells after 72 hrs; assay type: functional, cell-based; conditions: MCF7, 72 h; outline: as §1
[8] = test system: B16-F10; test: Antiproliferative activity against mouse B16F10 cells after 72 hrs; assay type: functional, cell-based; conditions: B16-F10, 72 h; outline: as §1
[9] = test system: K562; test: Cell cycle arrest in human K562 cells assessed as accumulation at S phase at 0.05 uM after 16 hrs by flow cytometry; assay type: functional; outline: as §2
[10] = test system: K562; test: Cell cycle arrest in human K562 cells assessed as accumulation at G0/G1 phase at 0.5 uM after 16 hrs by flow cytometry; assay type: functional; outline: as §2
[11] = test system: HCT-116; test: Antiproliferative activity against human HCT116 cells after 72 hrs; assay type: functional, cell-based; conditions: HCT-116, 72 h; outline: as §1
[12] = test system: L1210; test: Antiproliferative activity against mouse L1210 cells after 72 hrs; assay type: functional, cell-based; conditions: L1210, 72 h; outline: as §1
[13] = test system: K562; test: Cell cycle arrest in human K562 cells assessed as accumulation at G0/G1 phase at 1 uM after 6 hrs by flow cytometry; assay type: functional; outline: as §2
[14] = test system: K562; test: Cell cycle arrest in human K562 cells assessed as accumulation at G0/G1 phase at 0.5 uM after 6 hrs by flow cytometry; assay type: functional; outline: as §2
[15] = test system: MDA-MB-231; test: Antiproliferative activity against human MDA-MB-231 cells after 72 hrs; assay type: functional, cell-based; conditions: MDA-MB-231, 72 h; outline: as §1
[16] = test system: HCT-116; test: Induction of apoptosis in human HCT116 cells assessed as activation of caspase 7 at 0.01 to 1 uM after 24 hrs by microtitre plate fluorimeter; assay type: functional, cell-based
Outline: (§3)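 Cells seeded 5 × 10⁴/well, then after 24 h given compound at 1, 0.1 or 0.01 µM, or 0.1% DMSO as negative control, for 24 h. Caspase-3/7 substrate in homogeneous assay buffer added; fluorescence read at 527 nm after 1 h.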

[17] = test system: MDA-MB-231; test: Effect on cell morphology in human MDA-MB-231 cells assessed as change in cell size and shape at 0.050 uM after 24 hrs; assay type: functional, cell-based
Outline: (§4)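 MDA-MB231 cells on chamber slides treated 24 h at 50 nM, fixed in 3.7% formaldehyde, permeabilized with 0.1% Triton X-100. Stained for β-tubulin (Alexa 488 secondary), actin (Alexa 546 phalloidin) and nuclei (Hoechst 33342); imaged by fluorescence microscopy at 60× and 100×.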

[18] = test system: K562; test: Cell cycle arrest in human K562 cells assessed as accumulation at G2/M phase at 0.5 uM after 16 hrs by flow cytometry; assay type: functional; outline: as §2
[19] = test system: K562; test: Cell cycle arrest in human K562 cells assessed as accumulation at G2/M phase at 1 uM after 16 hrs by flow cytometry; assay type: functional; outline: as §2
[20] = test system: K562; test: Cell cycle arrest in human K562 cells assessed as accumulation at G2/M phase at 0.5 uM after 6 hrs by flow cytometry; assay type: functional; outline: as §2
[21] = test system: K562; test: Cell cycle arrest in human K562 cells assessed as accumulation at G2/M phase at 0.05 uM after 24 hrs by flow cytometry; assay type: functional; outline: as §2
[22] = test system: K562; test: Cell cycle arrest in human K562 cells assessed as accumulation at G0/G1 phase at 1 uM after 16 hrs by flow cytometry; assay type: functional; outline: as §2
[23] = test system: K562; test: Induction of apoptosis in human K562 cells assessed as activation of caspase 7 at 0.01 to 1 uM after 24 hrs by microtitre plate fluorimeter; assay type: functional, cell-based; outline: as §3
[24] = test system: MDA-MB-435; test: Antiproliferative activity against human MDA-MB-435 cells after 72 hrs; assay type: functional, cell-based; conditions: MDA-MB-435, 72 h; outline: as §1
[25] = test system: HCT-116; test: Induction of apoptosis in human HCT116 cells assessed as activation of caspase 3 at 0.01 to 1 uM after 24 hrs by microtitre plate fluorimeter; assay type: functional, cell-based; outline: as §3
[26] = test system: A549; test: Antiproliferative activity against human A549 cells after 72 hrs; assay type: functional, cell-based; conditions: A549, 72 h; outline: as §1
[27] = test system: K562; test: Cell cycle arrest in human K562 cells assessed as accumulation at S phase at 0.5 uM after 6 hrs by flow cytometry; assay type: functional; outline: as §2
[28] = test system: K562; test: Induction of apoptosis in human K562 cells assessed as activation of caspase 3 at 0.01 to 1 uM after 24 hrs by microtitre plate fluorimeter; assay type: functional, cell-based; outline: as §3
[29] = test system: K562; test: Cell cycle arrest in human K562 cells assessed as accumulation at S phase at 1 uM after 6 hrs by flow cytometry; assay type: functional; outline: as §2
[30] = test system: K562; test: Cell cycle arrest in human K562 cells assessed as accumulation at S phase at 0.5 uM after 24 hrs by flow cytometry; assay type: functional; outline: as §2
[31] = test system: K562; test: Cell cycle arrest in human K562 cells assessed as accumulation at G2/M phase at 0.05 uM after 16 hrs by flow cytometry; assay type: functional; outline: as §2
[32] = test system: MDA-MB-231; test: Induction of apoptosis in human MDA-MB-231 cells assessed as activation of caspase 7 at 0.01 to 1 uM after 24 hrs by microtitre plate fluorimeter; assay type: functional, cell-based; outline: as §3
[33] = test system: K562; test: Cell cycle arrest in human K562 cells assessed as accumulation at S phase at 0.5 uM after 16 hrs by flow cytometry; assay type: functional; outline: as §2
[34] = test system: K562; test: Cell cycle arrest in human K562 cells assessed as accumulation at S phase at 1 uM after 24 hrs by flow cytometry; assay type: functional; outline: as §2
[35] = test system: K562; test: Cell cycle arrest in human K562 cells assessed as accumulation at S phase at 0.05 uM after 6 hrs by flow cytometry; assay type: functional; outline: as §2
[36] = test system: MDA-MB-231; test: Effect on cell morphology in human MDA-MB-231 cells assessed as change in cellular mass at 0.050 uM after 24 hrs; assay type: functional, cell-based; outline: as §4
[37] = test system: HT-29; test: Antiproliferative activity against human HT29 cells after 72 hrs; assay type: functional, cell-based; conditions: HT-29, 72 h; outline: as §1
[38] = test system: MCF7; test: Cell cycle arrest in human MCF7 cells assessed as accumulation at G2/M phase at 0.1 uM after 24 hrs by flow cytometry
[39] = test system: K562; test: Cell cycle arrest in human K562 cells assessed as accumulation at G0/G1 phase at 0.05 uM after 6 hrs by flow cytometry; assay type: functional; outline: as §2
[40] = test system: MDA-MB-231; test: Induction of apoptosis in human MDA-MB-231 cells assessed as activation of caspase 3 at 0.01 to 1 uM after 24 hrs by microtitre plate fluorimeter; assay type: functional, cell-based; outline: as §3
[41] = test system: K562; test: Cell cycle arrest in human K562 cells assessed as accumulation at G0/G1 phase at 0.05 uM after 16 hrs by flow cytometry; assay type: functional; outline: as §2
[42] = test system: K562; test: Cell cycle arrest in human K562 cells assessed as accumulation at S phase at 0.05 uM after 24 hrs by flow cytometry; assay type: functional; outline: as §2
[43] = Antitumor activity against human U87 tumor transplanted in chick chorio-allantoic membrane assessed as reduction of tumor volume at 10 uM after 4 days; assay type: functional, U-87MG ATCC; set-up: scale not given: the % may be the effect or the level left
Outline: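 U87 glioma cells (5 × 10⁶ in 20 µL medium) grafted on chick CAM on embryonic day 10; size-matched tumors grouped on day 2. 20 µL drug at 10 µM applied locally once daily, days 3–6 of tumor growth; controls got solvent. Volume V = 4/3πr³ from length and width, six tumors per group.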

[44] = test system: MDA-MB-231; test: Cell cycle arrest in human MDA-MB-231 cells assessed as accumulation at G2/M phase at 0.1 uM after 24 hrs by flow cytometry
[45] = test system: K562; test: Cell cycle arrest in human K562 cells assessed as accumulation at G0/G1 phase at 0.5 uM after 24 hrs by flow cytometry; assay type: functional; outline: as §2
[46] = test system: K562; test: Cell cycle arrest in human K562 cells assessed as accumulation at G2/M phase at 1 uM after 6 hrs by flow cytometry; assay type: functional; outline: as §2
[47] = test system: K562; test: Cell cycle arrest in human K562 cells assessed as accumulation at G2/M phase at 0.05 uM after 6 hrs by flow cytometry; assay type: functional; outline: as §2
[48] = test system: MCF7; test: Cell cycle arrest in human MCF7 cells assessed as accumulation at G2/M phase at 0.05 uM after 24 hrs by flow cytometry
[49] = test system: K562; test: Cell cycle arrest in human K562 cells assessed as accumulation at G2/M phase at 1 uM after 24 hrs by flow cytometry; assay type: functional; conditions: in the assay text read “at 0.1 uM” for “at 1 uM”; outline: as §2
[50] = test system: K562; test: Cell cycle arrest in human K562 cells assessed as accumulation at G0/G1 phase at 1 uM after 24 hrs by flow cytometry; assay type: functional; outline: as §2
[51] = test system: MDA-MB-231; test: Cell cycle arrest in human MDA-MB-231 cells assessed as accumulation at G2/M phase at 0.05 uM after 24 hrs by flow cytometry

Compound: COc1ccc2[nH]c3c(c2c1)-c1ccccc1[C@H](C)NC3=O
- IC50 [1]: 51000 nM
- IC50 [2]: 3500 nM

Compound: CC1NC(=O)c2[nH]c3ccccc3c2-c2ccccc21 (racemic)
- IC50 [2]: 280 nM

Compound: CC1NC(=O)c2c(c3ccccc3n2C)-c2ccccc21 (racemic)
- IC50 [2]: 7000 nM

Compound: CC(C)C1NC(=O)c2[nH]c3ccccc3c2-c2ccccc21 (racemic)
- IC50 [1]: 1700 nM
- IC50 [2]: 280 nM

Compound: CC[C@@H]1NC(=O)c2[nH]c3ccccc3c2-c2ccccc21
- IC50 [3]: 70 nM
- Activity [4]: 14.6%
- Activity [5]: 44.7%
- Activity [6]: 52.8%
- IC50 [7]: 40 nM
- IC50 [1]: 1900 nM
- IC50 [8]: 68 nM
- Activity [9]: 97.6%
- Activity [10]: 0.6%
- IC50 [11]: 42 nM
- IC50 [12]: 34 nM
- Activity [13]: 0.2%
- Activity [14]: 0.2%
- IC50 [15]: 30 nM
- Activity [16]: Active
- IC50 [2]: 37 nM
- Activity [17]: Active
- Activity [18]: 51.5%
- Activity [19]: 43.4%
- Activity [20]: 32%
- Activity [21]: 24.9%
- Activity [22]: 2.4%
- Activity [23]: Active
- IC50 [24]: 70 nM
- Activity [25]: Active
- IC50 [26]: 50 nM
- Activity [27]: 67.8%
- Activity [28]: Active
- Activity [29]: 91.1%
- Activity [30]: 53.4%
- Activity [31]: 1.1%
- Activity [32]: Active
- Activity [33]: 47.3%
- Activity [34]: 69.5%
- Activity [35]: 94.3%
- Activity [36]: Active
- IC50 [37]: 42 nM
- Activity [38]: 62.6%
- Activity [39]: 0.3%
- Activity [40]: Active
- Activity [41]: 1%
- Activity [42]: 49.1%
- Activity [43]: 76%
- Activity [44]: 100%
- Activity [45]: 1.2%
- Activity [46]: 8.1%
- Activity [47]: 4.9%
- Activity [48]: 65.6%
- Activity [49]: 20.3%
- Activity [50]: 7.6%
- Activity [51]: 44.5%

Compound: CC1c2ccccc2-c2c(n(C)c3ccccc23)C(=O)N1C (stereo unspecified)
- IC50 [2]: 28000 nM

Compound: CC1NCc2[nH]c3ccccc3c2-c2ccccc21 (racemic)
- IC50 [2]: 12000 nM

Compound: CCCCC1NC(=O)c2[nH]c3ccccc3c2-c2ccccc21 (racemic)
- IC50 [1]: 1000 nM
- IC50 [2]: 35 nM
